PGC1a acetyl up: raises PGC1a acetylation signal in U2OS cells; U2OS PGC1a acetylation AlphaScreen, overnight; activation, % at 15.6 µM; 350,000 compounds, 0.21% hits;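 active = every replicate reaching activation of at least 50%, whatever the mean replicate activation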;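 also: hits raise the AlphaScreen acetylation signal above neutral controls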
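System – flag-PGC1a/GCN5 U2OS cells · Quantity – 7000 U2OS cells per well · Signal – AlphaScreen proximity luminescence, anti-acetyl-lysine antibody · Schedule – overnight compound treatment, 37 °C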
The depositor's hits bear a star. Shown is part of a subset that was picked to be rich in hits.

SMILES	PGC1a acetyl up
Fc1ccc(CN(Cc2ccccc2)C(c2cccs2)c2nnnn2C2CCCCC2)cc1 (centres undefined)	-42
C[C@@H]1CN([C@H](C)CO)C(=O)c2cc(C3=CCCCC3)cnc2O[C@@H]1CN(C)Cc1ccccc1	-44
CCOC(=O)N1C/C(=C\c2ccccc2)C(=O)/C(=C/c2ccccc2)C1	497*
O=S(=O)(c1ccc(Cl)cc1)c1snnc1-c1ccccc1	-42
O=C1c2ccsc2SCCN1Cc1cccc(Cl)c1	50*
CC(=O)Nc1ccc2c(CSc3nncs3)cc(=O)oc2c1	-47
Cc1[nH]c2ccc(C(C)C)cc2c1CC(=O)O	-76
CCOC(=O)C1=CC[C@@H](c2ccc([N+](=O)[O-])cc2)N(S(=O)(=O)c2ccc(C)cc2)[C@H]1c1ccccc1	57*
CCOc1ccc(N2C(=O)Cc3ccccc3C2=O)cc1	-43
CC1CCCC(C)N1C(=S)NCc1ccco1 (centres undefined)	-47
CCOc1ccc2nc(NCCNC(=O)Nc3ccccc3)c(C#N)cc2c1	-64
O=C(O)c1cc(O)c2c(c1)C(=O)c1cccc(O)c1C2=O	-67
O=C(N/N=C/C(Br)=C/c1ccccc1)c1n[nH]c2c1CCC2	72*
Cc1c(Nc2cc(Cl)c3nonc3c2[N+](=O)[O-])c(=O)n(-c2ccccc2)n1C	-40
CCCNC(=O)c1ccc(COc2ccc(Cl)cc2)o1	-48
CC(=O)Oc1ccc(-c2csnn2)cc1	-95
Cc1ccsc1C(=O)Nc1cc(Cl)ccc1-n1cncn1	-61
COc1ccc(OC)c(C(=O)/C=C/c2ccccc2C(F)(F)F)c1	-46
COc1ccc(S(=O)(=O)N2CCOCC2)cc1NC(=O)CCNC(=O)c1ccc([N+](=O)[O-])cc1	419*
CCOc1ccnc(OCC)c1Br	-44
CCN(CC)S(=O)(=O)c1cccc(-c2nnc(SCc3ncc(-c4ccccc4)o3)n2C)c1	-43
O=C(/C(=C/O)N=Nc1ccccc1)c1ccco1	-42
CN(C)c1ccc(/C=N/N=C2/NC(=O)/C(=C/c3ccc([N+](=O)[O-])cc3)S2)cc1	81*
COc1ccc(-n2nc(C#N)c(Cl)cc2=O)cc1	-90
Cc1nc2ncnn2c(C)c1CCC(=O)N1CCN(c2ccccn2)CC1	-43
SMILES	PGC1a acetyl up
O=C(COc1ccc([N+](=O)[O-])cc1)Nc1ccc(C(=O)NCc2cccnc2)cc1	192*
CC(=O)Nc1sc2c(c1-c1nc3ccccc3s1)CN(C(C)C)CC2	-52
O=C(O)COc1ccc(/C=C2/SC(=S)N(Cc3ccccc3)C2=O)cc1	-72
CN1CCN(C2=C(Cl)C(=O)N(CCc3ccccc3)C2=O)CC1	-47
CCS(=O)(=O)c1ccc(O)c(NC(=O)COc2ccc(Br)cc2)c1	-97
O=C(/C=C/c1ccc(F)cc1)NNC(=O)CCN1CCN(Cc2ccccc2)CC1	-52
CSc1nc(SC)c2c3c(oc2n1)COC(C)(C)C3	58*
O=C(O)c1ccc2c(c1)OCCCO2	-44
Cn1nnnc1Sc1ncnc2scc(-c3ccc[nH]3)c12	91*
Cn1c(SCc2ccon2)nc2ccccc2c1=O	-49
COC(=O)Nc1ccc(S(=O)(=O)N(CCO)CC(F)(F)C(F)F)cc1	62*
O=C(Nc1ccc(F)cc1)c1ccccc1	-52
CCn1nccc1C(=O)Nc1ccccc1OC	-42
C[C@@H]1CCCCO[C@@H](CN(C)C(=O)c2ccncc2)[C@@H](C)CN([C@H](C)CO)C(=O)c2cc(NC(=O)CCCCCC(=O)Nc3ccccc3N)ccc2O1	-99
CC(C)(C)C(=O)Nc1sc2c(c1-c1nc3ccccc3[nH]1)CCCC2	65*
CCCS(=O)(=O)N1CCCC(C(=O)NCCCOC(C)C)C1 (centres undefined)	-64
COc1ccc(/C=N/Nc2nncn2N)cc1Br	-69
Cc1ccc(-c2c(C#N)c(N)n(-c3ccccc3)c(=O)c2C#N)cc1	66*
O=c1c2c3c(sc2n2cnnc2n1Cc1ccccc1)CN(Cc1ccccc1)CC3	73*
CC1CCN(S(=O)(=O)c2ccc(Oc3ccc([N+](=O)[O-])cc3)cc2)CC1	-54
CC(C)(C)NCCC(O)c1cc(C(F)(F)F)nc2c(C(F)(F)F)cccc12 (centres undefined)	70*
O=C(Cn1cc(C(=O)c2cccs2)c2ccccc21)NCC1CCCO1 (centres undefined)	86*
CCN(CC)C(=O)CSc1nnc(-c2cccnc2)n1Cc1ccccc1	-45
C=C1C(=O)O[C@H]2[C@@H]1CC/C(CO)=C\CC[C@@]1(C)O[C@@H]21	61*
COc1ccc(CCCNC(=O)C2(C)Cc3c(-c4ccc5c(c4)OCO5)ccnc3O2)cc1 (centres undefined)	54*
SMILES	PGC1a acetyl up
COc1ccccc1Oc1ccc2c(c1)C(=O)N(c1ccc(C)cc1)C2=O	-104
COc1ccc(C#Cc2cnc3c(c2)C(=O)N([C@H](C)CO)C[C@H](C)[C@H](CN(C)S(=O)(=O)c2cccc(F)c2)O3)cc1OC	123*
Cc1ccc2nsnc2c1S(=O)(=O)N(Cc1ccco1)Cc1cc2cccc(C)c2[nH]c1=O	-47
O=C(CSc1nnc(-c2ccccc2)n1-c1ccc(Cl)cc1)N/N=C/c1ccccc1C(=O)O	-45
Cc1cc(=O)n2[nH]c(=O)c(N=Nc3ccccc3)c2[nH]1	-44
O=S(=O)(N[C@@H]1CC[C@@H](CCNS(=O)(=O)c2ccccc2Cl)O[C@H]1CO)c1ccccc1	-62
CCOC(=O)N1CCN(C(=O)c2cc(Cl)c(Cl)cc2C(=O)O)CC1	-84
CCN1CCN(c2cc(C)c3cc(NC(=O)c4ccc(Br)o4)ccc3n2)CC1	53*
Cc1ccc2[nH]c3ccccc3c(=O)c2c1	68*
OCCN(Cc1ccccc1)CC1CCCCC1	-57
CC1(C)CC2(CCO1)OC(=O)CC2C(=O)Nc1cccc2ccccc12 (centres undefined)	72*
CCOC(=O)/C(C#N)=C1/C(=O)N(Cc2ccccc2)c2ccccc21	-73
O=C(c1ccco1)N(Cc1ccc([N+](=O)[O-])cc1)c1ccc(Br)cc1	58*
CC(Oc1ccc2c3c(c(=O)oc2c1)CCC3)C(=O)N[C@@H](Cc1ccccc1)C(=O)O (some centres undefined)	-75
CC(=O)N1N=C(c2ccco2)CC1c1ccco1 (centres undefined)	-49
COC(=O)/C=C/c1cnc2ccccc2c1	-43
Cc1cnc2c(C(=O)O)cnn2c1	-52
COc1cccc(-c2csc(N3CCN(C(=S)Nc4ccccc4Cl)CC3)n2)c1	67*
CO[C@H]1CN(C)C(=O)c2cc(NC(=O)Nc3ccc(Cl)cc3)ccc2OC[C@H](C)NC[C@@H]1C	-43
O=C(Nc1cccc(S(=O)(=O)N2CCOCC2)c1)c1ccco1	67*
O=C(OCn1ncc(Cl)c(Cl)c1=O)c1ccc(C(F)(F)F)cc1	154*
Cc1ccc(CC(=O)Nc2nccs2)cc1	-51
COc1ccc(S(=O)(=O)N[C@@H]2CC[C@H](CCNC(=O)c3ccccc3F)O[C@H]2CO)cc1	-43

High-throughput results from PubChem.
